Measurements from different studies.
Protocols differ between the studies behind these lines.
Effect on: cell growth or viability

SMILES | cell line | assay | setting | quantity | result
CCOc1cc(C(C)(C)C)ccc1C1=N[C@@](C)(c2ccc(Cl)cc2)[C@@](C)(c2ccc(Cl)cc2)N1C(=O)N1CCN(CCCS(C)(=O)=O)CC1 | MB002 |  | 7 days | IC50 | 99.4 nM
COc1cc2c(Nc3ccc(Br)cc3F)ncnc2cc1OCC1CCN(C)CC1 | BT-474 | ATP luminescence | 72 h | GI50 | 5910 nM
CC(C)C[C@H](NC(=O)[C@H](Cc1ccccc1)NC(=O)c1cnccn1)B(O)O | SW948 | ATP luminescence |  | IC50 | 12 nM
COc1c(C)cnc(Cn2cnc3c(Cl)nc(N)nc32)c1C | MB002 |  | 7 days | IC50 | 97.4 nM
CC(=O)c1sc(=NN=C(C)c2c(O)c3ccccc3oc2=O)n(C)c1C | human Skin fibroblast | MTT | 48 h | IC50 | > 100000 nM
COc1cc(Nc2nccc(-c3cnn4nc(OC)ccc34)n2)cc(C(F)(F)F)c1 | SK-LU-1 | ATP luminescence |  | IC50 | 1100 nM
Cc1cc2c(cc1N1C(=O)c3cccc4c(CCCO)ccc(c34)C1=O)n(C)c(=O)n2C (racemic) | SW-403 | resazurin |  | GI50 | > 10000 nM
CC(=O)Nc1cccc(-n2c(=O)n(C3CC3)c(=O)c3c(Nc4ccc(I)cc4F)n(C)c(=O)c(C)c32)c1 | Calu-6 | resazurin | 0.1 µM, 72 h | viability | 62.6%
CCCCCCCCCC(=O)N[C@@H](Cc1c[nH]c2ccccc12)C(=O)N[C@H](CC(N)=O)C(=O)N[C@@H](CC(=O)O)C(=O)N[C@@H]1C(=O)NCC(=O)N[C@@H](CCCN)C(=O)N[C@@H](CC(=O)O)C(=O)N[C@H](C)C(=O)N[C@@H](CC(=O)O)C(=O)NCC(=O)N[C@H](CO)C(=O)N[C@@H]([C@H](C)CC(=O)O)C(=O)N[C@@H](CC(=O)c2ccccc2N)C(=O)O[C@@H]1C | KB 3-1 | WST-1 |  | Kb | > 64000 nM
CC[C@]1(O)C[C@H]2CN(CCc3c([nH]c4ccccc34)[C@@](C(=O)OC)(c3cc4c(cc3OC)N(C=O)[C@H]3[C@@](O)(C(=O)OC)[C@H](OC(C)=O)[C@]5(CC)C=CCN6CC[C@]43[C@@H]65)C2)C1 | MB002 |  | 7 days | IC50 | 11.2 nM
CC(=O)OC[C@H]1O[C@@H]([S-])[C@H](OC(C)=O)[C@@H](OC(C)=O)[C@@H]1OC(C)=O.CCP(CC)CC.[Au+] | KB 3-1 | WST-1 |  | Kb | 100 nM
CC(=O)c1c(C)c2cnc(Nc3ccc(N4CCNCC4)cn3)nc2n(C2CCCC2)c1=O | MB002 |  | 7 days | IC50 | 10.8 nM
O=C(NO)c1ccc(CN(c2cnccn2)c2cnccn2)cc1 | B16-F10 |  |  | GI50 | > 20000 nM
